One assay relates to WiDr. As to the kind of experiment: In vitro inhibition of WiDr colon cancer cell line. It is filed as functional, cell-based. To be noted: Homo sapiens. The gist of the method:
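Cells plated at 50 000 per well in 96-well trays. Drugs dissolved in DMSO as stock, then diluted in buffer and added to wells. IC50 was calculated from concentration–survival curves over a concentration range giving 0–100% survival.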

For assay [1], the system named is A2780. Briefly: In vitro inhibition of 2780/DOX ovarian cancer cell line. The class given is functional, cell-based. To be noted: Homo sapiens. The essentials: (§1)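 Cell growth inhibition: cells plated at 50 000/well; drugs dissolved in DMSO as stock and diluted in buffer before addition. IC50 taken from concentration-survival curves over a range of concentrations giving 0-100% survival.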

Assay [2] has as its system 2008/R. As to the kind of experiment: In vitro inhibition of 2008/R ovarian cancer cell line; NA= Not achievable. It is filed as functional, cell-based, Homo sapiens. The essentials: as §1
The test system of assay [3] is 2008/S. As to the kind of experiment: In vitro inhibition of 2008/S ovarian cancer cell line; NA= Not achievable. It is filed as functional, cell-based, Homo sapiens. The gist of the method:
as §1

For assay [4], the system named is RPMI-8226. As to the kind of experiment: In vitro inhibition of […] myeloma cancer cell line. The class given is functional, cell-based. To be noted: Homo sapiens. The essentials: as §1
Another assay relates to SW480. Briefly: In vitro inhibition of SW480 colon cancer cell line. The class given is functional, cell-based. Conditions: Homo sapiens; call rule not given here. The essentials: as §1
In assay [5] the test system is A2780. Briefly: In vitro inhibition of 2780/S ovarian cancer cell line. Conditions: Homo sapiens. The class given is functional, cell-based. The essentials:
as §1

The subject of assay [6] is 2008/S. Briefly: In vitro inhibition of 2008/S ovarian cancer cell line. The class given is functional, cell-based. Conditions: Homo sapiens. The essentials:
as §1

In assay [7] the test system is RPMI-8226. As to the kind of experiment: Dose-Response relationship for DNA single-strand cleavage with the compound in human 8226 multiple myeloma cells at a concentration of 0.1 ug/mL x1 hr. It is filed as functional.
Assay [8] relates to RPMI-8226. As to the kind of experiment: Dose-Response relationship for DNA single-strand cleavage with the compound in human 8226 multiple myeloma cells at a concentration of 1.0 ug/mL x1 hr. It is filed as functional.
The subject of assay [9] is RPMI-8226. Briefly: Dose-Response relationship for DNA single-strand cleavage with the compound in human 8226 multiple myeloma cells at a concentration of 10 ug/mL x1 hr. The class given is functional.
The test system of the next assay is Ovarian carcinoma cell. As to the kind of experiment: Inhibitory activity against ovarian cancer cell line; NA= Not achievable. The class given is functional, cell-based, Homo sapiens. The essentials: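 Fresh human tumor chemosensitivity assay: ovarian cancers removed surgically from patients, minced, and plated on soft agar as a single-cell suspension.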

The test system of assay [10] is 2008/R. Briefly: In vitro inhibition of 2008/R ovarian cancer cell line. It is filed as functional, cell-based. To be noted: Homo sapiens. The essentials:
as §1

Turning to `CC(=O)OC1CCn2c1nc1c2C(=O)C(C)=C(N(C)C)C1=O` (configuration not stated), in the assay with WiDr, it took 10000 nM to reach half-maximal inhibition (IC50).

On to `CC(=O)OC1CCn2c1nc1c2C(=O)C(C)=C(NC(=O)CCl)C1=N` (configuration not stated), for which, in the assay with WiDr, the IC50 (commonly the midpoint of a concentration-inhibition curve) worked out at 280 nM.

Regarding `CC(=O)OC1CCn2c1nc1c2C(=O)C(C)=CC1=O` (configuration not stated), in the assay on WiDr, the IC50 was found to be 300 nM.

`CC1=CC(=O)c2nc3n(c2C1=O)CCC3OC(N)=O` (configuration not stated) displayed a concentration for half-maximal inhibition (IC50) with WiDr of 10000 nM.

`CC(=O)NC1=C(C)C(=O)c2c(nc3n2CCC3OC(C)=O)C1=N` (configuration not stated) gave an IC50 in the assay on WiDr of 150 nM.

In turn, `CC(=O)NC1=C(C)C(=O)c2c(nc3n2CCC3)C1=O` came in with an IC50 in the assay with WiDr of 500 nM.

Consider `CC1=C(N2CC2)C(=O)c2nc3n(c2C1=O)CCC3`, for which the IC50 with WiDr is 15 nM.

Consider `CC1=C(N2CC2)C(=O)c2nc3n(c2C1=O)CCC3OC(N)=O` (configuration not stated), for which the IC50 in the assay on A2780 [1] is 200 nM; with 2008/R [2], “Not Active”; in the assay on 2008/S [3], “Not Active”; in the assay on RPMI-8226 [4] it was 140 nM; in the assay with WiDr, 100 nM; with SW480, 19 nM. In the assay with A2780 [5], this molecule gave an IC50 of 100 nM.

Take `CC(=O)NC1=C(C)C(=O)c2c(nc3n2CCC3)C1=N`: in the assay on WiDr, half-maximal inhibition (IC50) required 10000 nM.

Regarding `CC(=O)NC1=C(C)C(=O)c2c(nc3n2CCC3OC(C)=O)C1=O` (configuration not stated), the IC50 in the assay with WiDr came out at 6000 nM.

Turning to `CC(=O)NC1=C(C)C(=O)c2c(nc3n2CCC3OC(N)=O)C1=O` (configuration not stated), in the assay on WiDr, the IC50 is 16000 nM.

In the case of `CC1=C(N(C)C)C(=O)c2nc3n(c2C1=O)CCC3OC(N)=O` (configuration not stated), the midpoint of inhibition in the assay with WiDr, the IC50, lay at 13000 nM.

`CC1=C(N(C)C)C(=O)c2nc3n(c2C1=O)CCC3`: the IC50 in the assay with WiDr amounted to 13000 nM.

On to `CC(=O)OC1CCn2c1nc1c2C(=O)C(C)=C(N2CC2)C1=O` (configuration not stated), for which the IC50 was 16 nM in the assay with A2780 [1]; 7 nM in the assay with 2008/S [6]; 100 nM in the assay on RPMI-8226 [4]; “Not Active” in the assay with Ovarian carcinoma cell; 10 nM in the assay with WiDr; 7 nM in the assay on 2008/R [10]. Also, the values for the IC50 in the assay with SW480 and in the assay on A2780 [5] were 9 nM and 0.6 nM, respectively. In addition, the Cleavage in the assay with RPMI-8226 [7] is listed as 59; in the assay on RPMI-8226 [8], 321; in the assay with RPMI-8226 [9] it was 469.

As for `CO[C@@]12[C@H](COC(N)=O)C3=C(C(=O)C(C)=C(N)C3=O)N1C[C@@H]1N[C@@H]12` [MITOMYCIN], the IC50 in the assay with A2780 [1] was 200 nM; in the assay with 2008/R [2], “Not Active”; in the assay on 2008/S [3], “Not Active”; with RPMI-8226 [4], 200 nM; in the assay on WiDr it was 10 nM; in the assay with SW480, 7 nM. In the assay on A2780 [5], 100 nM corresponded to half-maximal inhibition (IC50).

The values above are taken from ChEMBL document CHEMBL1125763, “Structure-activity studies of antitumor agents based on pyrrolo[1,2-a]benzimidazoles: new reductive alkylating DNA cleaving agents” (J Med Chem, 1991).
